The text below walks through data of ChEMBL document CHEMBL4118247, “Development of the first small molecule histone deacetylase 6 (HDAC6) degraders” (Bioorg Med Chem Lett, 2018).

What all share (type): cell-based
For assay [1], the target named is T1, Protein cereblon/Histone deacetylase 1 (Homo sapiens) (UniProt Q13547+Q96SW2). Briefly: Induction of CRBN ubiquitin ligase-mediated HDAC1 degradation in human MCF7 cells assessed as decrease in HDAC1 levels at 5 uM after 12 hrs by immunoblotting analysis. An outline of the steps: (§1)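 MCF-7 cells exposed to bifunctional degraders at 5 µM for 12 h. Whole-cell lysate run on SDS-PAGE and immunoblotted for HDAC1, HDAC2, HDAC4 and HDAC6.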
T1 sequence (Q13547 whole entry, looked up): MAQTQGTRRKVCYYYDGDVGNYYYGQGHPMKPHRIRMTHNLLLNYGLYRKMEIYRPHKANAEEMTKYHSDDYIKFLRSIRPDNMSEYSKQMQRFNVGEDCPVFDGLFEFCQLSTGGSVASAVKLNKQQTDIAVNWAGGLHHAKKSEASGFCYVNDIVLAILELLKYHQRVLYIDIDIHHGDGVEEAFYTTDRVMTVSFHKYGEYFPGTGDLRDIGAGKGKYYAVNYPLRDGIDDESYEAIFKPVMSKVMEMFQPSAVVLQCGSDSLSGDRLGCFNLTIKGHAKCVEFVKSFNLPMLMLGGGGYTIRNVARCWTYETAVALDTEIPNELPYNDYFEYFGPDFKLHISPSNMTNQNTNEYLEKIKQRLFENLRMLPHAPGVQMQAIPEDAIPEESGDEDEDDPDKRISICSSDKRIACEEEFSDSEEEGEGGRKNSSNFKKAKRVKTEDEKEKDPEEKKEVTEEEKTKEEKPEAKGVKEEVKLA
T1 sequence (Q96SW2 whole entry, looked up): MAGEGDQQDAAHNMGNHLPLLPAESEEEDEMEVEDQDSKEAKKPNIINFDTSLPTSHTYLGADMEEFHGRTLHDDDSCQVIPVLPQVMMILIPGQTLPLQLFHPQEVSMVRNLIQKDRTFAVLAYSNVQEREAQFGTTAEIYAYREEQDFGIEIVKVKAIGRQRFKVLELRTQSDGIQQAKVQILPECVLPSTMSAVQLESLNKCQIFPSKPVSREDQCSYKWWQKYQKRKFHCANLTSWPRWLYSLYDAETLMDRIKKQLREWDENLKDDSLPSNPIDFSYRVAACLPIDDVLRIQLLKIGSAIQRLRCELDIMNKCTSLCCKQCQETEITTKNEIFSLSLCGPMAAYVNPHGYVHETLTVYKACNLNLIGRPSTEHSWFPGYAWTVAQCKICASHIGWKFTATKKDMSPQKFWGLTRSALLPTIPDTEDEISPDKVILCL

Assay [2] addresses Protein cereblon/Histone deacetylase 4 (Homo sapiens) (UniProt P56524+Q96SW2). The assay is described as follows: Induction of CRBN ubiquitin ligase-mediated HDAC4 degradation in human MCF7 cells assessed as decrease in HDAC4 levels at 5 uM after 12 hrs by immunoblotting analysis. An outline of the steps: as §1
For assay [3], the target named is T2, Protein cereblon/Histone deacetylase 2 (Homo sapiens) (UniProt Q92769+Q96SW2). The assay is described as follows: Induction of CRBN ubiquitin ligase-mediated HDAC2 degradation in human MCF7 cells assessed as decrease in HDAC2 levels at 5 uM after 12 hrs by immunoblotting analysis. An outline of the steps: as §1
T2 sequence (Q92769 whole entry, looked up): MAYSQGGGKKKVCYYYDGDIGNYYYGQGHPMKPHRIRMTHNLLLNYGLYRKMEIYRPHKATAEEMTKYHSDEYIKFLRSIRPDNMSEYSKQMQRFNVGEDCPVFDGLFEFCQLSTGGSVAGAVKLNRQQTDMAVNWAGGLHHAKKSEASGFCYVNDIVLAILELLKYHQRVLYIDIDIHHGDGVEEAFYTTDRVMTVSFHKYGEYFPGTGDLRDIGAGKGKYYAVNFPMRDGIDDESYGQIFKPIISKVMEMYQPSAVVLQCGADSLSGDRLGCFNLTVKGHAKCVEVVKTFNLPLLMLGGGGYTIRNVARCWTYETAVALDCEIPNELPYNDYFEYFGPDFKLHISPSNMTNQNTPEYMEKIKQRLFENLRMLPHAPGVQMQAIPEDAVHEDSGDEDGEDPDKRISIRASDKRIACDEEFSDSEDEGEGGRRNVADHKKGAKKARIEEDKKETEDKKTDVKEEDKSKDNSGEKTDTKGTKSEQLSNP
T2 sequence (Q96SW2 whole entry, looked up): as the sequence (Q96SW2 whole entry, looked up) above
Assay [4] addresses T3, Protein cereblon/Protein deacetylase HDAC6 (Homo sapiens, UniProt Q9UBN7+Q96SW2). Briefly: Induction of CRBN ubiquitin ligase-mediated HDAC6 degradation in human MCF7 cells assessed as decrease in HDAC6 levels at 5 uM after 12 hrs by immunoblotting analysis. An outline of the steps: as §1
Target sequence in this assay (Q96SW2 whole entry, looked up): as above
Target sequence in this assay (Q9UBN7 whole entry, looked up): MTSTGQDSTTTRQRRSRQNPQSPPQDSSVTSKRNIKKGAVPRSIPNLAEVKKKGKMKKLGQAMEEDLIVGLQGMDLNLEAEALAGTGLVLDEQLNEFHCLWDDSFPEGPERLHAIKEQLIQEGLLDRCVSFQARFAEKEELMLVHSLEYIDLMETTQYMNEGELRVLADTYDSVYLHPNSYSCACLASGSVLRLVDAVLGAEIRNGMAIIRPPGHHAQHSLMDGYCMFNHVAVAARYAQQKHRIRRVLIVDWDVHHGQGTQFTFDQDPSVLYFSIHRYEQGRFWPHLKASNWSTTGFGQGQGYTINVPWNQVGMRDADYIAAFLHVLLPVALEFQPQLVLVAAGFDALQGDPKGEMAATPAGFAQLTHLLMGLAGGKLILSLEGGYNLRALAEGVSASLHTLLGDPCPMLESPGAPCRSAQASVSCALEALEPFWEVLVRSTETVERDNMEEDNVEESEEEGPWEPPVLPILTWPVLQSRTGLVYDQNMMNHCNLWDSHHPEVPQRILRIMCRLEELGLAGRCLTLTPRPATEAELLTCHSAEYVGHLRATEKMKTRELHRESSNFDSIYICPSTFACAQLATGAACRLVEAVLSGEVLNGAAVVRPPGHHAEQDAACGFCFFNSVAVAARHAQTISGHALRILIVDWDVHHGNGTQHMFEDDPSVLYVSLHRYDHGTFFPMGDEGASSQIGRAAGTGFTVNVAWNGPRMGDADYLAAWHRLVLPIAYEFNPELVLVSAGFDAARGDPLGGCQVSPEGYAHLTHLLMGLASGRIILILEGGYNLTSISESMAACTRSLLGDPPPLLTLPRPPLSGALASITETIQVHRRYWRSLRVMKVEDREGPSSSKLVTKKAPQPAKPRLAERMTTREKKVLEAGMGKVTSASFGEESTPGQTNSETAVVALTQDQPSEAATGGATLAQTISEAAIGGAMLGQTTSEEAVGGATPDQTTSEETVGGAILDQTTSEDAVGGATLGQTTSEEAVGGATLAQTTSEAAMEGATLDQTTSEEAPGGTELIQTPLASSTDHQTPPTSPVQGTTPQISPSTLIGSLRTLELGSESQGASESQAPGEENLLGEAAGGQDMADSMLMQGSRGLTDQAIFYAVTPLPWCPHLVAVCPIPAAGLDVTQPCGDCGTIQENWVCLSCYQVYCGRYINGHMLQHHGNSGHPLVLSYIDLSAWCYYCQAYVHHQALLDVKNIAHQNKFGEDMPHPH
Assay [5] has as its target T3, Protein cereblon/Protein deacetylase HDAC6. The assay is described as follows: Induction of CRBN ubiquitin ligase-mediated HDAC6 degradation in human MCF7 cells assessed as decrease in HDAC6 levels at 2 uM preincubated for 1 hr with CRBN ligand pomalidomide followed by compound addition for 12 hrs by immunoblotting analysis. An outline of the steps:
(§2)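 MCF-7 cells pre-treated 1 h with 5 µM MG132, 5 µM pomalidomide or DMSO vehicle, then given 2 µM degrader or vehicle for 12 h. Whole-cell lysate immunoblotted for HDAC6 and acetylated α-tubulin.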
Target sequence in this assay (Q96SW2 whole entry, looked up): as the sequence (Q96SW2 whole entry, looked up) above
Target sequence in this assay (Q9UBN7 whole entry, looked up): as the sequence (Q9UBN7 whole entry, looked up) above

The target is the same in assay [6]. Briefly: Induction of CRBN ubiquitin ligase-mediated HDAC6 degradation in human MCF7 cells assessed as decrease in HDAC6 levels at 2 uM preincubated for 1 hr with proteosome-inhibitor MG132 followed by compound addition for 12 hrs by immunoblotting analysis. An outline of the steps:
as §2
Target sequence in this assay (Q96SW2 whole entry, looked up): as the sequence (Q96SW2 whole entry, looked up) above
Target sequence in this assay (Q9UBN7 whole entry, looked up): as the sequence (Q9UBN7 whole entry, looked up) above

Assay [7] has the same target. Briefly: Induction of CRBN ubiquitin ligase-mediated HDAC6 degradation in human MCF7 cells assessed as increase in acetylated alpha-tubulin levels at 1.1 to 10 uM after 12 hrs by immunoblotting analysis. An outline of the steps:
(§3)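 MCF-7 cells treated for 12 h across a range of 5 nM to 10 µM. Whole-cell lysate immunoblotted for HDAC6 and acetylated α-tubulin. Band intensities quantified by densitometry and curve-fitted to derive half-maximal degradation.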
Target sequence in this assay (Q96SW2 whole entry, looked up): as the sequence (Q96SW2 whole entry, looked up) above
Target sequence in this assay (Q9UBN7 whole entry, looked up): as the sequence (Q9UBN7 whole entry, looked up) above

The target is the same in assay [8]. Briefly: Induction of CRBN ubiquitin ligase-mediated HDAC6 degradation in human MM1S cells assessed as increase in acetylated alpha-tubulin levels at =>80 nM after 6 hrs by immunoblotting analysis. An outline of the steps:
(§4)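 MM.1S cells treated for 6 h at a range of concentrations. Whole-cell lysate immunoblotted for HDAC6 and acetylated α-tubulin.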
Target sequence in this assay (Q96SW2 whole entry, looked up): as the sequence (Q96SW2 whole entry, looked up) above
Target sequence in this assay (Q9UBN7 whole entry, looked up): as the sequence (Q9UBN7 whole entry, looked up) above

The target is the same in assay [9]. The assay is described as follows: Induction of CRBN ubiquitin ligase-mediated HDAC6 degradation in human MCF7 cells assessed as increase in acetylated alpha-tubulin levels at 2 uM after 2 hrs by immunoblotting analysis. An outline of the steps: (§5)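 Time course in MCF-7 cells: 2 µM degrader or DMSO vehicle for 0–8 h. Whole-cell lysate immunoblotted for HDAC6 and acetylated α-tubulin.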
Target sequence in this assay (Q96SW2 whole entry, looked up): as the sequence (Q96SW2 whole entry, looked up) above
Target sequence in this assay (Q9UBN7 whole entry, looked up): as the sequence (Q9UBN7 whole entry, looked up) above

The target is the same in assay [10]. The assay is described as follows: Induction of CRBN ubiquitin ligase-mediated HDAC6 degradation in human MCF7 cells assessed as decrease in HDAC6 levels after 12 hrs by immunoblotting analysis. An outline of the steps:
as §3

For assay [11] the target is unchanged. The assay is described as follows: Induction of CRBN ubiquitin ligase-mediated HDAC6 degradation in human MCF7 cells assessed as increase in acetylated alpha-tubulin levels at 2 uM at 2 uM preincubated for 1 hr with CRBN ligand pomalidomide followed by compound addition for 12 hrs by immunoblotting analysis. An outline of the steps:
as §2

Assay [12] shares this target. Briefly: Induction of CRBN ubiquitin ligase-mediated HDAC6 degradation in human MCF7 cells assessed as decrease in HDAC6 levels at 2 uM preincubated for 1 hr with 100 nM pan-HDAC inhibitor N-hydroxy-8-(2-(4-methoxybenzylidene)hydrazinyl)-8-oxooctanamide followed by compound addition for 12 hrs by immunoblotting analysis. An outline of the steps: (§6)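 MCF-7 cells pre-treated 1 h with pan-HDAC inhibitor (1 µM or 100 nM) or DMSO vehicle, then given 2 µM degrader or vehicle for 12 h. Whole-cell lysate immunoblotted for HDAC6 and acetylated α-tubulin.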

The target is the same in assay [13]. Briefly: Induction of CRBN ubiquitin ligase-mediated HDAC6 degradation in human MCF7 cells assessed as decrease in HDAC6 levels at 2 uM preincubated for 1 hr with 1 uM pan-HDAC inhibitor N-hydroxy-8-(2-(4-methoxybenzylidene)hydrazinyl)-8-oxooctanamide followed by compound addition for 12 hrs by immunoblotting analysis. An outline of the steps:
as §6

For assay [14], the target named is T2, Protein cereblon/Histone deacetylase 2 (Homo sapiens). The assay is described as follows: Induction of CRBN ubiquitin ligase-mediated HDAC2 degradation in human MCF7 cells assessed as increase in acetylated H3 levels at 2 uM after 12 hrs by immunoblotting analysis.
The target of assay [15] is T1, Protein cereblon/Histone deacetylase 1 (Homo sapiens). The assay is described as follows: Induction of CRBN ubiquitin ligase-mediated HDAC1 degradation in human MCF7 cells assessed as increase in acetylated H3 levels at 2 uM after 12 hrs by immunoblotting analysis.
For assay [16], the target named is T3, Protein cereblon/Protein deacetylase HDAC6. The assay is described as follows: Induction of CRBN ubiquitin ligase-mediated HDAC6 degradation in human MM1S cells assessed as decrease in HDAC6 levels at =>80 nM after 6 hrs by immunoblotting analysis. An outline of the steps:
as §4

The target is the same in assay [17]. The assay is described as follows: Induction of CRBN ubiquitin ligase-mediated HDAC6 degradation in human MCF7 cells assessed as increase in acetylated alpha-tubulin levels at 2 uM preincubated for 1 hr with proteosome-inhibitor MG132 followed by compound addition for 12 hrs by immunoblotting analysis. An outline of the steps: as §2
Assay [18] shares this target. Briefly: Induction of CRBN ubiquitin ligase-mediated HDAC6 degradation in human MCF7 cells assessed as increase in acetylated alpha-tubulin levels at 2 uM preincubated for 1 hr with 100 nM pan-HDAC inhibitor N-hydroxy-8-(2-(4-methoxybenzylidene)hydrazinyl)-8-oxooctanamide followed by compound addition for 12 hrs by immunoblotting analysis. An outline of the steps:
as §6

For assay [19] the target is unchanged. The assay is described as follows: Induction of CRBN ubiquitin ligase-mediated HDAC6 degradation in human MCF7 cells assessed as decrease in HDAC6 levels at 2 uM after 2 hrs by immunoblotting analysis. An outline of the steps: as §5
The target of assay [20] is Histone deacetylase (Homo sapiens) (UniProt Q13547+O15379+Q9UBN7+Q92769+Q9UQL6+Q8WUI4+Q9BY41+Q96DB2+P56524+Q9UKV0+Q969S8). Briefly: Inhibition of HDAC in human MCF7 cells assessed as increase in acetylated H3 levels at 2 uM after 12 hrs by immunoblotting analysis.

Each structure is given as a SMILES string. Activity calls are given as the source filed them. The rule behind the calls is not given here.

Protein cereblon/Histone deacetylase 4 (Homo sapiens), sequence (P56524 whole entry, looked up): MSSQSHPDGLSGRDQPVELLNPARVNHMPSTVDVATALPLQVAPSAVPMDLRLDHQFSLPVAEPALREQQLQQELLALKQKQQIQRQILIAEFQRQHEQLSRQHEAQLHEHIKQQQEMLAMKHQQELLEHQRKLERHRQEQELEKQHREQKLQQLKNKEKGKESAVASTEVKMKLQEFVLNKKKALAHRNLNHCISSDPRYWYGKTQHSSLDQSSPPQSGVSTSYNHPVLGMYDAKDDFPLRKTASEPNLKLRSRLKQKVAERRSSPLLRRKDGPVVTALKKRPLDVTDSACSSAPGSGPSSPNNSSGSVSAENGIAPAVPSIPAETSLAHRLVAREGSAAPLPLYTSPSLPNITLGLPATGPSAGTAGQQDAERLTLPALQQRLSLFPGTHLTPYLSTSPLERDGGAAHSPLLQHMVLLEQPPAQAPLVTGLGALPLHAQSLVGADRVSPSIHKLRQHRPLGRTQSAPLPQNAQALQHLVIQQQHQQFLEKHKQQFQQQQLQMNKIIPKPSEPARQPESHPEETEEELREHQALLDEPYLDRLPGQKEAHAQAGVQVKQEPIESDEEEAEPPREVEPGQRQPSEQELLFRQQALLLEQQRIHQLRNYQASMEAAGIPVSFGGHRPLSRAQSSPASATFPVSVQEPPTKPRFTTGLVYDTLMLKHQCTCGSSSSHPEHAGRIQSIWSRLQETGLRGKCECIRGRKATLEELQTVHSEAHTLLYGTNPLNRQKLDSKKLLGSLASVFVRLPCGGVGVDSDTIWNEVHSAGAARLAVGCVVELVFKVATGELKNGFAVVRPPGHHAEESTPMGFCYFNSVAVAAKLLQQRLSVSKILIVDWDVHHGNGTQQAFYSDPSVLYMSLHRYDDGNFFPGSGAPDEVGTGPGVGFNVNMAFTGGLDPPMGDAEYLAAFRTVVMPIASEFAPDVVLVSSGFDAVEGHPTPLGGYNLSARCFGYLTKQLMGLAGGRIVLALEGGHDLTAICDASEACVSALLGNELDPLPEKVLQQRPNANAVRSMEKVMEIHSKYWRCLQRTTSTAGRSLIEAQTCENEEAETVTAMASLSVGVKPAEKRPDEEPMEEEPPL
Protein cereblon/Histone deacetylase 4 (Homo sapiens), sequence (Q96SW2 whole entry, looked up): as the sequence (Q96SW2 whole entry, looked up) above

As for `O=C(CCCCCCC(=O)N/N=C/c1ccc(OCCOCCOCCOCCn2cc(CNc3cccc4c3C(=O)N(C3CCC(=O)NC3=O)C4=O)nn2)cc1)NO` (centres undefined), the outcome in assay [1], in [2] and in [3] was inactive. Besides, the result in assay [4] was Active.
As for `O=C(CCCCCCC(=O)N/N=C/c1ccc(OCCOCCOCCn2cc(CNc3cccc4c3C(=O)N(C3CCC(=O)NC3=O)C4=O)nn2)cc1)NO` (centres undefined), the outcome in [5], in assay [1], in assay [2], in assay [6], in assay [11] and in assay [13] was inactive. The result in [3] and in assay [17] was inactive. For the same compound, the outcome in [7], in assay [8], in assay [9], in assay [12], in assay [14] and in assay [15] was Active. Moreover, the outcome in assay [4], in [16], in assay [18] and in [19] was Active. The Activity result in [10] was “Dose-dependent effect”. Besides, the DC50 in [10] worked out at 34 nM. Moreover, the maximal response (Emax) in [10] was determined as 70.5%.
With `COc1ccc(/C=N/NC(=O)CCCCCCC(=O)NO)cc1`, the inhibition entry in [20] was “Active”.
Regarding `O=C(CCCCCCC(=O)N/N=C/c1ccc(OCCn2cc(CNc3cccc4c3C(=O)N(C3CCC(=O)NC3=O)C4=O)nn2)cc1)NO` (centres undefined), the result in assay [1], in assay [2] and in assay [3] was inactive. Also, the result in [4] was Active.
For the compound `O=C(CCCCCCC(=O)N/N=C/c1ccc(OCCOCCn2cc(CNc3cccc4c3C(=O)N(C3CCC(=O)NC3=O)C4=O)nn2)cc1)NO` (centres undefined), the outcome in assay [1], in assay [2] and in assay [3] was inactive. In assay [4], the result was Active.
